Activity calls are given as the source filed them. The rule behind the calls is not given here.
How the values were obtained:
[1] = biological target: T1, Metabotropic glutamate receptor 2 (Homo sapiens, UniProt Q14416); test: Ratio of EC50 for positive allosteric modulation of human mGlu2 receptor expressed in CHOK1 cell membranes assessed as increase in glutamate-induced [35S]GTPgammaS binding co-incubated with [35S]GTPgammaS to EC50 for positive allosteric modulation of human mGlu2 receptor expressed in CHOK1 cell …; format: functional
Target sequence in this assay (Q14416 19-872 limits assumed): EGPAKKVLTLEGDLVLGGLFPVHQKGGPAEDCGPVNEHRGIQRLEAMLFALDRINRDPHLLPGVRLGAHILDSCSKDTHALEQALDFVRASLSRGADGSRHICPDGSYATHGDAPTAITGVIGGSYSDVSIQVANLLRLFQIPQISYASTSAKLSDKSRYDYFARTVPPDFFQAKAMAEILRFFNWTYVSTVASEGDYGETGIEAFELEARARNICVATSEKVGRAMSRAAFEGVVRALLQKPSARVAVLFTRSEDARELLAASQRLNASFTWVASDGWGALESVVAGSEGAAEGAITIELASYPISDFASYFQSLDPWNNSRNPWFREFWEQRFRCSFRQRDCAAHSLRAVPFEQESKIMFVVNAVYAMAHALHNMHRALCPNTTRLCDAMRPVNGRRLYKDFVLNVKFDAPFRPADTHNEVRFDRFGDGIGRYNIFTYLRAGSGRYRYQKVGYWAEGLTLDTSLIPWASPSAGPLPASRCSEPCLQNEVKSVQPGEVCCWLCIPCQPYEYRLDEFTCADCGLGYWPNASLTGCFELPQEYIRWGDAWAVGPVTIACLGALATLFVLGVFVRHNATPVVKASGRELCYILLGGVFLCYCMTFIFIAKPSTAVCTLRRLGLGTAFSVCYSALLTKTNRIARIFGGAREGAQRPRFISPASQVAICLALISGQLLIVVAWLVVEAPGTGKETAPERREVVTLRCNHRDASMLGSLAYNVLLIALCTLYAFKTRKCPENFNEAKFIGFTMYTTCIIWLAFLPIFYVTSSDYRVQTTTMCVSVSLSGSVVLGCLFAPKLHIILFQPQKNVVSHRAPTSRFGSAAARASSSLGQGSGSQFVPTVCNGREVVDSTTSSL

[2] = biological target: T1, Metabotropic glutamate receptor 2; test: Displacement of [3H]JNJ-46281222 from human mGlu2 receptor expressed in CHOK1 cell membranes at IC50 after 1 hr in presence of glutamate by microbeta scintillation counting method
Target sequence in this assay (Q14416 19-872 limits assumed): as above

[3] = biological target: T1, Metabotropic glutamate receptor 2; test: Displacement of [3H]JNJ-46281222 from human mGlu2 receptor expressed in CHOK1 cell membranes after 1 hr by microbeta scintillation counting method
Target sequence in this assay (Q14416 whole entry): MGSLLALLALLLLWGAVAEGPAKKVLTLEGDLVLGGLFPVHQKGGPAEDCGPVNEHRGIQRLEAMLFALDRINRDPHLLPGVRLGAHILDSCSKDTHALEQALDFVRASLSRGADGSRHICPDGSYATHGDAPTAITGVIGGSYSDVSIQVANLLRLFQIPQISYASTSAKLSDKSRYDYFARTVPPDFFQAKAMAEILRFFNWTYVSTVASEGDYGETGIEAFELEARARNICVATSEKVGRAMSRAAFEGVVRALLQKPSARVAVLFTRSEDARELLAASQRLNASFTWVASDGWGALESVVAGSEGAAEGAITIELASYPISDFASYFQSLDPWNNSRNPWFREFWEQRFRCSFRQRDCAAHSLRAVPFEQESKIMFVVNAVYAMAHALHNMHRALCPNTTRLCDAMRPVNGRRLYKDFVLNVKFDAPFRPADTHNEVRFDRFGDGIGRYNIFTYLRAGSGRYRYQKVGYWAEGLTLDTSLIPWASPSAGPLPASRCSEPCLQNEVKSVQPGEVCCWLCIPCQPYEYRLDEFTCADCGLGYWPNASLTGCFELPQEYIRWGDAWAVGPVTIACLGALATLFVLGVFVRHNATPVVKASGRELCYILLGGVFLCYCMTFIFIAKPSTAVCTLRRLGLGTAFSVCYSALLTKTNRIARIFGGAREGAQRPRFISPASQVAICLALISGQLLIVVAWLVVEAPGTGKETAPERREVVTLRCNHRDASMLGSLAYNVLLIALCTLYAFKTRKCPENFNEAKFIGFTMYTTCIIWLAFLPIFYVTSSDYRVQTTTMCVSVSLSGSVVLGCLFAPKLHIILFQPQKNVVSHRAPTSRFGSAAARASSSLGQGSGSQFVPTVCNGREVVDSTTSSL

[4] = biological target: T1, Metabotropic glutamate receptor 2; test: Positive allosteric modulation of human mGlu2 receptor expressed in CHOK1 cell membranes assessed as increase in glutamate-induced [35S]GTPgammaS binding at 10 times IC50 test compound added before washing steps preincubated for 30 mins followed by [35S]GTPgammaS addition and measured after 30 mins by scintillation spectrometry method; format: functional
Target sequence in this assay (Q14416 19-872 limits assumed): as the sequence (Q14416 19-872 limits assumed) above

[5] = biological target: T1, Metabotropic glutamate receptor 2; test: Displacement of [3H]JNJ-46281222 from human mGlu2 receptor expressed in CHOK1 cell membranes assessed as association rate constant after 1 hr in presence of glutamate by microbeta scintillation counting method
Target sequence in this assay (Q14416 19-872 limits assumed): as above

[6] = biological target: T1, Metabotropic glutamate receptor 2; test: Positive allosteric modulation of human mGlu2 receptor expressed in CHOK1 cell membranes assessed as increase in glutamate-induced [35S]GTPgammaS binding measured after 1 hr by scintillation spectrometry method; format: functional
Target sequence in this assay (Q14416 whole entry): as the sequence (Q14416 whole entry) above

[7] = test system: Metabotropic glutamate receptor 2 (Homo sapiens), Q14416 [R720A]; test: Displacement of [3H]JNJ-46281222 from human mGlu2 R720A mutant receptor transiently expressed in CHOK1 cell membranes at 10 times IC50 after 1 hr by liquid scintillation counting method
Metabotropic glutamate receptor 2 (Homo sapiens), Q14416 [R720A], sequence (Q14416 whole entry R720A): as the sequence (Q14416 whole entry) above, with R720A counted along it

[8] = biological target: T1, Metabotropic glutamate receptor 2; test: Displacement of [3H]JNJ-46281222 from human mGlu2 receptor expressed in CHOK1 cell membranes preincubated for 3 hrs followed by [3H]JNJ-46281222 addition and measured after 1 hr by microbeta scintillation counting method
Target sequence in this assay (Q14416 whole entry): as the sequence (Q14416 whole entry) above

Homo sapiens [9] = species: Homo sapiens; test: Displacement of [3H]JNJ-46281222 from human mGlu2 T7917.29x30A mutant receptor transiently expressed in CHOK1 cell membranes preincubated for 3 hrs followed by [3H]JNJ-46281222 addition and measured after 1 hr by liquid scintillation counting method
[10] = biological target: T1, Metabotropic glutamate receptor 2; test: Positive allosteric modulation of human mGlu2 receptor expressed in CHOK1 cell membranes assessed as increase in glutamate-induced [35S]GTPgammaS binding preincubated for 3 hrs followed by [35S]GTPgammaS addition and measured after 1 hr by scintillation spectrometry method; format: functional
Target sequence in this assay (Q14416 whole entry): as above

[11] = test system: Metabotropic glutamate receptor 2 (Homo sapiens), Q14416 [Y787A]; test: Displacement of [3H]JNJ-46281222 from human mGlu2 Y787A mutant receptor transiently expressed in CHOK1 cell membranes at 10 times IC50 after 1 hr by liquid scintillation counting method
Metabotropic glutamate receptor 2 (Homo sapiens), Q14416 [Y787A], sequence (Q14416 whole entry Y787A): as the sequence (Q14416 whole entry) above, with Y787A counted along it

[12] = biological target: T1, Metabotropic glutamate receptor 2; test: Irreversible positive allosteric modulation of human mGlu2 receptor expressed in CHOK1 cell membranes assessed as increase in glutamate-induced [35S]GTPgammaS binding at 10 times IC50 preincubated for 30 mins followed by compound washout and subsequent [35S]GTPgammaS addition and measured after 30 mins by scintillation spectrometry method; format: functional
Target sequence in this assay (Q14416 19-872 limits assumed): as the sequence (Q14416 19-872 limits assumed) above

[13] = biological target: T1, Metabotropic glutamate receptor 2; test: Irreversible displacement of [3H]JNJ-46281222 from human mGlu2 receptor expressed in CHOK1 cell membranes at 10 times IC50 preincubated for 1 hr in presence of glutamate followed by compound washout and [3H]JNJ-46281222 addition measured after 1 hr by microbeta scintillation counting method
Target sequence in this assay (Q14416 19-872 limits assumed): as above

[14] = biological target: T1, Metabotropic glutamate receptor 2; test: Ratio of Ki for human mGlu2 receptor expressed in CHOK1 cell membranes without preincubation to Ki for human mGlu2 receptor expressed in CHOK1 cell membranes preincubated for 3 hrs; format: cell-based
Procedure, shortened: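 CHO-K1 membranes stably expressing hmGlu2 (butyrate-induced, 15 µg) were pre-coupled to WGA SPA beads. […] Nonspecific binding was defined with 10 µM JNJ-40068782. Mean of ≥3 experiments in duplicate.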

Homo sapiens [15] = species: Homo sapiens; test: Displacement of [3H]JNJ-46281222 from human mGlu2 C7957.33x34A mutant receptor transiently expressed in CHOK1 cell membranes at 10 times IC50 after 1 hr by liquid scintillation counting method
[16] = biological target: T1, Metabotropic glutamate receptor 2; test: Displacement of [3H]JNJ-46281222 from human mGlu2 receptor transiently expressed in CHOK1 cell membranes after 1 hr by liquid scintillation counting method
Target sequence in this assay (Q14416 whole entry): as the sequence (Q14416 whole entry) above

[17] = Displacement of [3H]JNJ-46281222 from human mGlu2 T7917.29x30A mutant receptor transiently expressed in CHOK1 cell membranes after 1 hr by liquid scintillation counting method
[18] = biological target: T1, Metabotropic glutamate receptor 2; test: Positive allosteric modulation of human mGlu2 receptor expressed in CHOK1 cell membranes assessed as increase in glutamate-induced [35S]GTPgammaS binding preincubated for 30 mins followed by [35S]GTPgammaS addition and measured after 90 mins by scintillation spectrometry method; format: functional
Target sequence in this assay (Q14416 whole entry): as above

Homo sapiens [19] = species: Homo sapiens; test: Displacement of [3H]JNJ-46281222 from human mGlu2 R6353.32x32A mutant receptor transiently expressed in CHOK1 cell membranes at 10 times IC50 after 1 hr by liquid scintillation counting method
[20] = biological target: T1, Metabotropic glutamate receptor 2; test: Displacement of [3H]JNJ-46281222 from human mGlu2 receptor expressed in CHOK1 cell membranes assessed as residence time after 1 hr in presence of glutamate by microbeta scintillation counting method
[21] = biological target: T1, Metabotropic glutamate receptor 2; test: Displacement of [3H]JNJ-46281222 from human mGlu2 receptor expressed in CHOK1 cell membranes assessed as dissociation rate constant after 1 hr in presence of glutamate by microbeta scintillation counting method
[22] = biological target: Metabotropic glutamate receptor 3 (Homo sapiens) (UniProt Q14832); test: Positive allosteric modulation of human mGlu3 receptor expressed in HEK293 cells by calcium assay; format: functional, cell-based
[23] = biological target: Metabotropic glutamate receptor 5 (Homo sapiens) (UniProt P41594); test: Antagonist activity at human mGlu5 receptor expressed in HEK293 cells by calcium assay; format: functional, cell-based
Metabotropic glutamate receptor 5 (Homo sapiens), sequence (P41594 21-1212 limits assumed): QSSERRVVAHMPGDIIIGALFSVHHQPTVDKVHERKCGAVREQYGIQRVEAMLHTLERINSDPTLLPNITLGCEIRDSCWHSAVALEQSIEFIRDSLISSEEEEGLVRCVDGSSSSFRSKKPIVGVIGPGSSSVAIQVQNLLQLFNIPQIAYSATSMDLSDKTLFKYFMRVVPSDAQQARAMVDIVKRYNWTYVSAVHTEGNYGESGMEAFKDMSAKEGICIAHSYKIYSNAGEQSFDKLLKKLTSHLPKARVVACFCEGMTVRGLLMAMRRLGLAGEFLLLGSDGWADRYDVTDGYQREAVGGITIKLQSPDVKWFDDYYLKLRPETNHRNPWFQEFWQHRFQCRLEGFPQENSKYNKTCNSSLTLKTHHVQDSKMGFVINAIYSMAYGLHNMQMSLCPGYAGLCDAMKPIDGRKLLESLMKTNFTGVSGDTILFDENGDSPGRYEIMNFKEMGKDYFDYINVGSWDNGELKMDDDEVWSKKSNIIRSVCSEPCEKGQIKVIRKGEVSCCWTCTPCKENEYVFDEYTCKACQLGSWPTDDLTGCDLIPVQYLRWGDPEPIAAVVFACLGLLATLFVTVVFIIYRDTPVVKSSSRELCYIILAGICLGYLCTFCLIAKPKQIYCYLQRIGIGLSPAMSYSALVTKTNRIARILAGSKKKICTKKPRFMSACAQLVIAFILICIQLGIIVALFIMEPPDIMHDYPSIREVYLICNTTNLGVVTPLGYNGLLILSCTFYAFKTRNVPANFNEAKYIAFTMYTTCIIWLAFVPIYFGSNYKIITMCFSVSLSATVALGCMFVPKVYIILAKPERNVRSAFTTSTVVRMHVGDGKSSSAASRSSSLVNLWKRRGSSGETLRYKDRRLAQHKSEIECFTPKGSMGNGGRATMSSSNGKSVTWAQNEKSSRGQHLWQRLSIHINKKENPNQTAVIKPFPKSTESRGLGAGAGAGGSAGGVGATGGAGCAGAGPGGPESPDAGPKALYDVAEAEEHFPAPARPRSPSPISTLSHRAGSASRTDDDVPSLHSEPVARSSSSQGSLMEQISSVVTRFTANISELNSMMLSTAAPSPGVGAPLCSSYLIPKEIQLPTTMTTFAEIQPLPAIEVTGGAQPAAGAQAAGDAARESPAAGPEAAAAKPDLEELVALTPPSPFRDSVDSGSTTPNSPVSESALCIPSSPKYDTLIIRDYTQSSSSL

[24] = biological target: Metabotropic glutamate receptor 3 (Homo sapiens) (UniProt Q14832); test: Agonist activity at human mGlu3 receptor expressed in HEK293 cells by calcium assay; format: functional, cell-based
[25] = biological target: Metabotropic glutamate receptor 1 (Homo sapiens) (UniProt Q13255); test: Antagonist activity at human mGlu1 receptor expressed in HEK293 cells by calcium assay; format: functional, cell-based
Metabotropic glutamate receptor 1 (Homo sapiens), sequence (Q13255 19-1194 limits assumed): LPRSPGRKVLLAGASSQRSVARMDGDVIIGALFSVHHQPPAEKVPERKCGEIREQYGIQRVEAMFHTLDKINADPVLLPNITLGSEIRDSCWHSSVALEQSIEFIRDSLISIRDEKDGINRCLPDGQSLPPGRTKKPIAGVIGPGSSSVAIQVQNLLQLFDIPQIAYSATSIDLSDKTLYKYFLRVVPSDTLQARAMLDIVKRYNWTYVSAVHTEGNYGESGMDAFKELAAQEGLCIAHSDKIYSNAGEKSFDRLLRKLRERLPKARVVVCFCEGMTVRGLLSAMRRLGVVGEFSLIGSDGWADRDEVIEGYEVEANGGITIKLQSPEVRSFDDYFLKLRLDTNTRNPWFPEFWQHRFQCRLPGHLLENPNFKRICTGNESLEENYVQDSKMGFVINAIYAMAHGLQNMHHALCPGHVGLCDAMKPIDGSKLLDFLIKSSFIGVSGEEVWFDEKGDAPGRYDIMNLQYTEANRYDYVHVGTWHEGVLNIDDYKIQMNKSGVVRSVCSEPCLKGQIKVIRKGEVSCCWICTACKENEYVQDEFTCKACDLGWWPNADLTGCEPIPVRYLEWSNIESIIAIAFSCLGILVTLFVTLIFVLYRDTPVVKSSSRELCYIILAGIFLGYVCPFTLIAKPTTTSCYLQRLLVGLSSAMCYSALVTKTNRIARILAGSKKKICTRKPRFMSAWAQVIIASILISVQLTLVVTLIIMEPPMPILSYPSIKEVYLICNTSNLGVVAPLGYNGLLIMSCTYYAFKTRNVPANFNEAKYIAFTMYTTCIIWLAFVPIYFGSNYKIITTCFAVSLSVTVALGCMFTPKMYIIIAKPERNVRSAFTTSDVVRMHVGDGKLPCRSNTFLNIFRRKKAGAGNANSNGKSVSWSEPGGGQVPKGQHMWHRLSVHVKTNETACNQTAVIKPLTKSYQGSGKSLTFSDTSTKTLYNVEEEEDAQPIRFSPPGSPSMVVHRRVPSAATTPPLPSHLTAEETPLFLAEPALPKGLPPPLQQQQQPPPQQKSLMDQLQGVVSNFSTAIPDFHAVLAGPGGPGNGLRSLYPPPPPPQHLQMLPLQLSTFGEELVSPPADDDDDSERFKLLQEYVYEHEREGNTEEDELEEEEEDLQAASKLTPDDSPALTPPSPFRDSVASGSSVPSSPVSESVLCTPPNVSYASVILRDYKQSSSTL

[26] = biological target: Metabotropic glutamate receptor 5 (Homo sapiens) (UniProt P41594); test: Positive allosteric modulation of human mGlu5 receptor expressed in HEK293 cells by calcium assay; format: functional, cell-based
[27] = biological target: Metabotropic glutamate receptor 8 (Homo sapiens) (UniProt O00222); test: Agonist activity at human mGlu8 receptor expressed in HEK293 cells by calcium assay; format: functional, cell-based
[28] = biological target: Metabotropic glutamate receptor 1 (Homo sapiens) (UniProt Q13255); test: Agonist activity at human mGlu1 receptor expressed in HEK293 cells by calcium assay; format: functional, cell-based
[29] = biological target: Metabotropic glutamate receptor 1 (Homo sapiens) (UniProt Q13255); test: Positive allosteric modulation of human mGlu1 receptor expressed in HEK293 cells by calcium assay; format: functional, cell-based
[30] = biological target: Metabotropic glutamate receptor 5 (Homo sapiens) (UniProt P41594); test: Agonist activity at human mGlu5 receptor expressed in HEK293 cells by calcium assay; format: functional, cell-based
[31] = biological target: Metabotropic glutamate receptor 8 (Homo sapiens) (UniProt O00222); test: Antagonist activity at human mGlu8 receptor expressed in HEK293 cells by calcium assay; format: functional, cell-based
[32] = biological target: Metabotropic glutamate receptor 3 (Homo sapiens) (UniProt Q14832); test: Antagonist activity at human mGlu3 receptor expressed in HEK293 cells by calcium assay; format: functional, cell-based

Structure (SMILES) | Ki [3] [nM] | K [5] | Ki [8] [nM] | inhibition [13] | inhibition (Homo sapiens [15]) | EC50 [18] [nM] | inhibition (Homo sapiens [19]) | TIME [20] [h] | K [21] [s⁻¹] | also measured
O=C(Nc1ccc(-c2ccn3c(CC4CC4)nnc3c2C(F)(F)F)cc1)c1ccc(S(=O)(=O)F)cc1 | 61.7 | 3.2 ×10³ /M/s | 6.17 | Active | Active | 158 | Active |  |  | Ratio EC50 [1]: 7; inhibition [2]: inactive; Activity [4]: Active; EC50 [6]: 1260 nM; inhibition [7]: Active; inhibition (Homo sapiens [9]): inactive; EC50 [10]: 178 nM; inhibition [11]: Active; Activity [12]: Active; Ratio Ki [14]: 10; Ki [16]: 174 nM; pKi [17]: 6.45
FC(F)(F)c1c(CN2CCC(c3ccccc3)CC2)ccn2c(CC3CC3)nnc12 |  |  |  |  | inactive |  | inactive |  |  | 
O=C(NCc1ccc(-c2ccn3c(CC4CC4)nnc3c2C(F)(F)F)cc1)c1ccc(S(=O)(=O)F)cc1 | 5.75 | 2.2 ×10⁵ /M/s | 4.17 | inactive |  | 15.1 |  | 0.483 | 0.00057 | 
O=C(Nc1cccc(-c2ccn3c(CC4CC4)nnc3c2C(F)(F)F)c1)c1ccc(S(=O)(=O)F)cc1 | 112 | 2.1 ×10⁴ /M/s | 166 | inactive |  | 158 |  | 0.3 | 0.00091 | Activity [22]: inactive; inhibition [23]: inactive; Activity [24]: inactive; inhibition [25]: inactive; Activity [26]: inactive; Activity [27]: inactive; Activity [28]: inactive; Activity [29]: inactive; Activity [30]: inactive; inhibition [31]: inactive; inhibition [32]: inactive

Reference: ChEMBL document CHEMBL4308827 (J Med Chem, 2018)
